Source: ChEMBL document CHEMBL1135609, “Discovery of gamma-lactam hydroxamic acids as selective inhibitors of tumor necrosis factor alpha converting enzyme: design, synthesis, and structure-activity relationships” (J Med Chem, 2002)

How the values were obtained:
[1] = target: Matrix metalloproteinase-9 (Homo sapiens, UniProt P14780); experiment: Affinity towards Matrix metalloprotease-9 (MMP-9)
[2] = target: T1, Disintegrin and metalloproteinase domain-containing protein 17 (Sus scrofa, UniProt O77636); experiment: Inhibitory activity against porcine Tumor necrosis factor alpha converting enzyme.
T1 sequence (O77636 whole entry, the tested form may be a part): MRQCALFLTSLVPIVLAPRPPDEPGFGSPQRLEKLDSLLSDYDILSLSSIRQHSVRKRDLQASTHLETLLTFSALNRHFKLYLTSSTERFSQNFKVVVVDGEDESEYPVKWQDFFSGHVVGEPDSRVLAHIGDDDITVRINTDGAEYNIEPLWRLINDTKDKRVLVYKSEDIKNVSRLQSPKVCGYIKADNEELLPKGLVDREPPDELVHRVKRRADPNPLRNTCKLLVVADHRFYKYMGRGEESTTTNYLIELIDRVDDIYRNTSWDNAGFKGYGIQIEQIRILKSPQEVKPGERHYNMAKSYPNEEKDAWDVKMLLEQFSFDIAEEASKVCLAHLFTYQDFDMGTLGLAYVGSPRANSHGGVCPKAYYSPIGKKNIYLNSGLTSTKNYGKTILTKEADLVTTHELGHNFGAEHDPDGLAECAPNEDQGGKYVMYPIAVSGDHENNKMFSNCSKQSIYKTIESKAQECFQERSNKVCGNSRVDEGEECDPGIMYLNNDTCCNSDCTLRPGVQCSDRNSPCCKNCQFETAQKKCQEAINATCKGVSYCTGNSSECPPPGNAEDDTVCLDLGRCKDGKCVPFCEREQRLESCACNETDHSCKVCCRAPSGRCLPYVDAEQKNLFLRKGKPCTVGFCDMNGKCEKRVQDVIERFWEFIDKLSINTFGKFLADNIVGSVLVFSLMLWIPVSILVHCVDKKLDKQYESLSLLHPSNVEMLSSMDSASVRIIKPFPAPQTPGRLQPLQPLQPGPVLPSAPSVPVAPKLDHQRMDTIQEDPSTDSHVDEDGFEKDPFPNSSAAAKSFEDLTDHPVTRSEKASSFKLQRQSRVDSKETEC

[3] = target: 72 kDa type IV collagenase (Homo sapiens, UniProt P08253); experiment: Affinity for Matrix metalloprotease-2 (MMP-2)
72 kDa type IV collagenase, sequence (P08253 whole entry): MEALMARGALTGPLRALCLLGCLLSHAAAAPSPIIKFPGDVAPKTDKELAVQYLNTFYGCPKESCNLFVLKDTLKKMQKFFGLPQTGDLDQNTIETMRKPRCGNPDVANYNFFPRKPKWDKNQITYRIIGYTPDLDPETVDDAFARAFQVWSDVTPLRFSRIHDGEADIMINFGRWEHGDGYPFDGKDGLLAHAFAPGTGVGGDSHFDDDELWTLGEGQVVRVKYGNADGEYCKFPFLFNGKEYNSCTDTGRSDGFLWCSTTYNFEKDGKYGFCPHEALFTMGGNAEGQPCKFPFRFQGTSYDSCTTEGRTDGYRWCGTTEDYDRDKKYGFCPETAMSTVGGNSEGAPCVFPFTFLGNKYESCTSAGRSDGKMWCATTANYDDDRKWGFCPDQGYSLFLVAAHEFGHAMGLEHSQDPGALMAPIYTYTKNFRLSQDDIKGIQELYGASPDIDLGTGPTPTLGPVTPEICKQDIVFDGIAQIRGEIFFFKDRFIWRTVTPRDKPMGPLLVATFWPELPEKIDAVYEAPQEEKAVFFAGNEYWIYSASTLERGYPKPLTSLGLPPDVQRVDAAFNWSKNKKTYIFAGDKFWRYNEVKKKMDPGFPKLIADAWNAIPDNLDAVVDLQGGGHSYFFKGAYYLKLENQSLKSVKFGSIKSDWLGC

[4] = target: T2, Interstitial collagenase (Homo sapiens, UniProt P03956); experiment: Affinity towards Matrix metalloprotease-1 (MMP-1)
T2 sequence (P03956 whole entry): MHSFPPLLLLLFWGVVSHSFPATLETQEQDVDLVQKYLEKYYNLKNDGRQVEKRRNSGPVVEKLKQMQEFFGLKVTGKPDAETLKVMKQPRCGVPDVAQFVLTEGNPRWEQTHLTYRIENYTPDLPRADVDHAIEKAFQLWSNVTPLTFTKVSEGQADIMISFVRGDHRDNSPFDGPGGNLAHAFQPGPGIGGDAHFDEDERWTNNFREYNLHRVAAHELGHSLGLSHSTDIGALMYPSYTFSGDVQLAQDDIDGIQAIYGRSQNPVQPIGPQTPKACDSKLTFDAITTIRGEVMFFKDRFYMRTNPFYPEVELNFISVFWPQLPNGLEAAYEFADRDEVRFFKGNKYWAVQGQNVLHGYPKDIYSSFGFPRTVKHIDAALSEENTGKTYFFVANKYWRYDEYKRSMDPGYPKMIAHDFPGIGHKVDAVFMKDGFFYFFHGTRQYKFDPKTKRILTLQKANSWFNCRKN

[5] = target: Disintegrin and metalloproteinase domain-containing protein 17 (Homo sapiens, UniProt P78536); experiment: Inhibition of Tumor necrosis factor alpha secretion in LPS-stimulated human whole blood assay; format: functional, tissue-based
Disintegrin and metalloproteinase domain-containing protein 17 (Homo sapiens, UniProt P78536), sequence (P78536 whole entry, the tested form may be a part): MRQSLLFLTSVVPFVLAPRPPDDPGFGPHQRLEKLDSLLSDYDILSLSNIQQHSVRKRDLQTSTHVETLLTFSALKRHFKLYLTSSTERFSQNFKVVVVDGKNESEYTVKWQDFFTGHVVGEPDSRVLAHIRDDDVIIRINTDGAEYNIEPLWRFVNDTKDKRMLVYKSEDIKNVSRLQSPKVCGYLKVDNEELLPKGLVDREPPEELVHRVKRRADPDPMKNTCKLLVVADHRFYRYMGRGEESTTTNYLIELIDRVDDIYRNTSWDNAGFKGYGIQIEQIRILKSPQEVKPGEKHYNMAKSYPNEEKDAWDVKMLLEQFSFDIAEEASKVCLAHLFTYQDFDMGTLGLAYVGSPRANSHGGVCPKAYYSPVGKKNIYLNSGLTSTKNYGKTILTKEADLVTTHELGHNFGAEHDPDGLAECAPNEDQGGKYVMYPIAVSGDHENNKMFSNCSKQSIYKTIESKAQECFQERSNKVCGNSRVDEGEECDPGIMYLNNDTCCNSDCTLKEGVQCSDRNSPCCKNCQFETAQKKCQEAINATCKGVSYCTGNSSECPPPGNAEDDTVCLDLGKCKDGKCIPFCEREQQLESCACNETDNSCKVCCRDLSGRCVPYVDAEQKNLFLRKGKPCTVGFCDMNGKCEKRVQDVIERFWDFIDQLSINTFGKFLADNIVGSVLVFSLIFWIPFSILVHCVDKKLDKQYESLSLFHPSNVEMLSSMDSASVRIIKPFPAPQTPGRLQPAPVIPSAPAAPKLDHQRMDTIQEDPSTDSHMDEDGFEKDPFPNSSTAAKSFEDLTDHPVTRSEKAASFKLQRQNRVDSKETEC

[6] = system: Rattus norvegicus; experiment: (§1) The compound was administered intravenously at a dose of 4 mg/Kg for determination area under curve; format: functional, organism-based
Method in brief: (§2)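 Sprague Dawley rats and Beagle dogs were dosed in cassette fashion, iv at 4 mg/kg or orally at 8 mg/kg. Plasma samples were analysed by LC–MS–MS. The iv arm gave clearance, volume of distribution at steady state, terminal half-life and AUC. The oral arm gave tmax and bioavailability. Two animals were used per dosing group.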

[7] = system: Canis familiaris; experiment: as §1; format: functional, organism-based; details: Canis lupus familiaris; method in brief: as §2
[8] = system: Rattus norvegicus; experiment: (§3) The compound was administered intravenously at a dose of 4 mg/Kg for determination of systemic clearance; format: functional, organism-based; method in brief: as §2
[9] = system: Rattus norvegicus; experiment: (§4) The compound was administered intravenously at a dose of 4 mg/Kg for determination of terminal half life; format: functional, organism-based
Method in brief: (§5)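 Cassette dosing in Sprague Dawley rats and Beagle dogs, given intravenously at 4 mg/kg. Plasma samples were analysed by LC–MS–MS, and terminal half-life was derived from the plasma profile. Two animals per dosing group.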

[10] = system: Canis familiaris; experiment: as §4; format: functional, organism-based; details: Canis lupus familiaris; method in brief: as §5
[11] = system: Rattus norvegicus; experiment: (§6) The compound was administered orally at a dose of 8 mg/Kg for determination of t max; format: functional, organism-based; method in brief: as §2
[12] = system: Canis familiaris; experiment: as §6; format: functional, organism-based; details: Canis lupus familiaris; method in brief: as §2
[13] = target: Matrix metalloproteinase-15 (Homo sapiens, UniProt P51511); experiment: Affinity for Matrix metalloprotease-15 (MMP-15)
[14] = target: T1, Disintegrin and metalloproteinase domain-containing protein 17; experiment: Affinity for Tumor necrosis factor alpha converting enzyme (TACE)
[15] = target: Matrix metalloproteinase-14 (Homo sapiens, UniProt P50281); experiment: Affinity for Matrix metalloprotease-14 (MMP-14)
[16] = as §3; format: ADME, organism-based, Canis lupus familiaris; details: dog, in vivo, iv; method in brief: as §2
[17] = (§7) Bioavailability (dose 8 mg/kg p.o.); format: ADME, organism-based; details: rat, in vivo, po; method in brief: as §2
[18] = target: Neutrophil collagenase (Homo sapiens, UniProt P22894); experiment: Affinity for Matrix metalloprotease-8 (MMP-8)
Neutrophil collagenase, sequence (P22894 whole entry): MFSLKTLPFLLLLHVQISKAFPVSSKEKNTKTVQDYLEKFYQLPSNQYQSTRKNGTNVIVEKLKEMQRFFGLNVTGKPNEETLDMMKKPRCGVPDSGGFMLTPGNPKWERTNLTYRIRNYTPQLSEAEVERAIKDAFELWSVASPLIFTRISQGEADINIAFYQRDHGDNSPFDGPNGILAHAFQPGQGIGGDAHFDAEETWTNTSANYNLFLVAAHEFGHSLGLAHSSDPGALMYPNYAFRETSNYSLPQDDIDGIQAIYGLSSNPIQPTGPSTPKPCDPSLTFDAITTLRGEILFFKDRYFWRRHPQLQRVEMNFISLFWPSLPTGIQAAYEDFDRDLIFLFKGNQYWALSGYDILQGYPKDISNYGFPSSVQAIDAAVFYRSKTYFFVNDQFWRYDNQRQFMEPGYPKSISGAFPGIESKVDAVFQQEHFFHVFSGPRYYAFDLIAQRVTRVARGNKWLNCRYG

[19] = target: Collagenase 3 (Homo sapiens, UniProt P45452); experiment: Affinity for Matrix metalloprotease-13 (MMP-13)
[20] = target: Stromelysin-1 (Homo sapiens, UniProt P08254); experiment: Affinity for Matrix metalloprotease-3 (MMP-3)
Stromelysin-1, sequence (P08254 whole entry): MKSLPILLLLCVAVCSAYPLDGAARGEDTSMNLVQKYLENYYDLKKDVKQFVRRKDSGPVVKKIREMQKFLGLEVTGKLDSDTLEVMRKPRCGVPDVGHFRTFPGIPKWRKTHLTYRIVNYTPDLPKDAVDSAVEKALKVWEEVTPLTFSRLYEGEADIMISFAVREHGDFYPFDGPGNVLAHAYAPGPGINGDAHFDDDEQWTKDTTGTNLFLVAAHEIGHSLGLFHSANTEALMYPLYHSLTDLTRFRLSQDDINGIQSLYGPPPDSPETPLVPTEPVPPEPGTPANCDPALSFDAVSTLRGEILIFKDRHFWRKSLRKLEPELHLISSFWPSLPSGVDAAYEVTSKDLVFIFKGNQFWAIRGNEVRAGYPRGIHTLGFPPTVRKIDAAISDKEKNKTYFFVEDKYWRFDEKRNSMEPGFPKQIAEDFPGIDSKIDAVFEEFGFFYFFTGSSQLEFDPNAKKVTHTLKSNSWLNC

[21] = target: Matrix metalloproteinase-16 (Homo sapiens, UniProt P51512); experiment: Affinity for Matrix metalloprotease-16 (MMP-16)
Matrix metalloproteinase-16, sequence (P51512 whole entry): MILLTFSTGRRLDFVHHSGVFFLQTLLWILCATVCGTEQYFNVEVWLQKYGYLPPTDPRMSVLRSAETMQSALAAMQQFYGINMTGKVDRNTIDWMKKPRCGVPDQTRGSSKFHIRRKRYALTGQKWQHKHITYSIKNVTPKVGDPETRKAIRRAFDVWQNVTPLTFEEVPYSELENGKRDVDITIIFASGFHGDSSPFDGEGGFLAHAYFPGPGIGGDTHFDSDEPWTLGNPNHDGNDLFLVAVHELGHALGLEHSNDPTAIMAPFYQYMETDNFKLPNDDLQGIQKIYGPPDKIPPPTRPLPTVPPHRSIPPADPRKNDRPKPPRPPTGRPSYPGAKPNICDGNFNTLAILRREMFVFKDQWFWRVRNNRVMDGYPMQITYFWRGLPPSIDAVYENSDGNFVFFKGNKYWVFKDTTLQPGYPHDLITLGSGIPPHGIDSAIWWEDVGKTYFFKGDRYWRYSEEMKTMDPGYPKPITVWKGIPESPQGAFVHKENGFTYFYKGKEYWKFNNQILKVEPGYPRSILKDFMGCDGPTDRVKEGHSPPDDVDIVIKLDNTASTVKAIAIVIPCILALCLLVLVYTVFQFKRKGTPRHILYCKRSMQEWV

[22] = target: T3, Matrilysin (Homo sapiens, UniProt P09237); experiment: Affinity for Matrix metalloprotease-7 (MMP-7)
T3 sequence (P09237 whole entry): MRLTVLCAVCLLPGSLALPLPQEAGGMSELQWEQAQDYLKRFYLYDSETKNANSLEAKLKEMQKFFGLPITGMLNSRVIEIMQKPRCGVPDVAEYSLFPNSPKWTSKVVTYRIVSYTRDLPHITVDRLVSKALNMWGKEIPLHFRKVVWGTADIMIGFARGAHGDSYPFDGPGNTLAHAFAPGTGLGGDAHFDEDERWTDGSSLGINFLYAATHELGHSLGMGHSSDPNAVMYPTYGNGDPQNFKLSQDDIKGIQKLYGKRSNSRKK

[23] = (§8) The compound was administered intravenously at a dose of 4 mg/Kg for determination of volume of distribution at steady state; format: ADME, organism-based; details: rat, in vivo, iv, read-out: Vss; method in brief: as §2
[24] = as §7; format: ADME, organism-based, Canis lupus familiaris; details: dog, in vivo, po; method in brief: as §2
[25] = as §8; format: ADME, organism-based, Canis lupus familiaris; details: dog, in vivo, iv, read-out: Vss; method in brief: as §2

Matrix metalloproteinase-9, sequence (P14780 whole entry, the tested form may be a part): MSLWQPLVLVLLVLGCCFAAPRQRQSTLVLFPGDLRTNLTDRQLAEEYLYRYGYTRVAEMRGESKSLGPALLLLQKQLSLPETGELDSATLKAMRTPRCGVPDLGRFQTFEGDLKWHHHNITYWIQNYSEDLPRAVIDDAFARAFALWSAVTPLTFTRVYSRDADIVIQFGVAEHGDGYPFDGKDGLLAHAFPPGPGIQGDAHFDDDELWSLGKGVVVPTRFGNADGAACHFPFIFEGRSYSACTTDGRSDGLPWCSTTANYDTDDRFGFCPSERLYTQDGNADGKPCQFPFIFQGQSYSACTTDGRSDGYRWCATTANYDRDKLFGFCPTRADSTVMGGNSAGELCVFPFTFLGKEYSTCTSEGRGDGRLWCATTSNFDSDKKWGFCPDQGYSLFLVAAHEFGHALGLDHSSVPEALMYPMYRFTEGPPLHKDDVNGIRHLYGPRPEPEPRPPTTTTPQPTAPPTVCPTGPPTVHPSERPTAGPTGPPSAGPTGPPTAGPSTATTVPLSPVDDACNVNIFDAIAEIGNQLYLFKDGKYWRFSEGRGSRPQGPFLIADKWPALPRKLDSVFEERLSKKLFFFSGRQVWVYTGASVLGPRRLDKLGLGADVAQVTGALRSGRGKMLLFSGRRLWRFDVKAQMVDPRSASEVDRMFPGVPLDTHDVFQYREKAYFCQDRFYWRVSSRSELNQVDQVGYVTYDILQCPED

SMILES | Ki [1] [nM] | Ki [3] [nM] | Ki [4] [nM] | IC50 [2] [nM] | further results
C[C@H](C(=O)NO)N1CC[C@@](C)(c2ccc(OCc3cc(C(F)(F)F)cc(C(F)(F)F)c3)cc2)C1=O | > 2000 | > 3000 | > 5000 | 2 | –
C[C@H](C(=O)NO)N1CC[C@@](C)(c2ccc(OCc3ccncc3)cc2)C1=O | – | – | – | 21 | IC50 [5]: 5900 nM
C[C@H](C(=O)NO)N1CC[C@@](C)(c2ccc(OC(C)(C)C)cc2)C1=O | – | – | – | > 10000 | –
Cc1cncc(C)c1COc1ccc([C@]2(C)CCN([C@H](C)C(=O)NO)C2=O)cc1 (stereo in doubt; 5q) | – | – | – | 3 | IC50 [5]: 6600 nM
Cc1cc(COc2ccc([C@]3(C)CCN([C@H](C)C(=O)NO)C3=O)cc2)c2ccccc2n1 (stereo in doubt) [listing 1 of 2 here] | – | – | – | – | AUC [6]: 1810 ng·h/mL; AUC [7]: 4430 ng·h/mL; CL (mL.min-1.kg-1) [8]: 35; T1/2 [9]: 11.8 h; T1/2 [10]: 7.1 h; Tmax [11]: 0.38 h; Tmax [12]: 0.38 h
Cc1cc(COc2ccc([C@]3(C)CCN([C@H](C)C(=O)NO)C3=O)cc2)c2ccccc2n1 (stereo in doubt; 5s) | – | – | – | 1 | –
C[C@H](C(=O)NO)N1CC[C@@](C)(c2ccc(Oc3ccccc3)cc2)C1=O | < 2.1 | < 2.8 | 143 | 185 | –
C[C@H](C(=O)NO)N1CC[C@@](C)(c2ccc(OCc3ccnc4ccccc34)cc2)C1=O | – | – | – | 1.8 | IC50 [5]: 2250 nM
C[C@H](C(=O)NO)N1CC[C@@](C)(c2ccc(OCc3ccccc3[N+](=O)[O-])cc2)C1=O | 66 | 35 | > 5000 | 4 | –
C=CCOc1ccc([C@]2(C)CCN([C@H](C)C(=O)NO)C2=O)cc1 | 11 | 14 | 335 | 97 | –
Cc1cncc(C)c1COc1ccc([C@]2(C)CCN([C@H](C)C(=O)NO)C2=O)cc1 (stereo in doubt; 5p) | – | – | – | 16 | IC50 [5]: 8100 nM

More lines, main results first:

Ki [1] [nM] | Ki [3] [nM] | Ki [4] [nM] | SMILES | IC50 [2] [nM] | further results
1630 | 5810 | 4750 | Cc1cc(C)cc(COc2ccc([C@]3(C)CCN([C@H](C)C(=O)NO)C3=O)cc2)c1 | 4 | –
29 | 19 | > 5000 | C[C@H](C(=O)NO)N1CC[C@@](C)(c2ccc(OCc3ccccc3)cc2)C1=O | 4 | –
> 2000 | > 3000 | > 5000 | COc1cc(COc2ccc([C@]3(C)CCN([C@H](C)C(=O)NO)C3=O)cc2)cc(OC)c1 | 7 | –
10300 | 2050 | 30000 | Cc1cc(COc2ccc([C@]3(C)CCN([C@H](C)C(=O)NO)C3=O)cc2)c2ccccc2n1 (stereo in doubt) [listing 2 of 2 here] | – | Ki [13]: 4000 nM; Ki [14]: 0.56 nM; Ki [15]: 15900 nM; clearance [16]: 15.7 mL/min/kg; bioavailability [17]: 41%; Ki [18]: 257 nM; Ki [19]: 1420 nM; Ki [20]: 141 nM; Ki [21]: 1600 nM; Ki [22]: 259 nM; Vd [23]: 2 L/kg; bioavailability [24]: 32%; Vd [25]: 0.93 L/kg
586 | 701 | 4000 | CC(C)Cc1ccc([C@]2(C)CCN([C@H](C)C(=O)NO)C2=O)cc1 | 1000 | –
242 | 108 | 221 | C[C@H](C(=O)NO)N1CC[C@@](C)(c2ccccc2)C1=O | 2200 | –
35 | 82 | 2290 | C[C@H](C(=O)NO)N1CC[C@@](C)(c2ccc(-c3ccccc3)cc2)C1=O | 13000 | –
39 | 38 | > 5000 | C[C@H](C(=O)NO)N1CC[C@@](C)(c2ccc(OCc3cccc([N+](=O)[O-])c3)cc2)C1=O | 6 | –
40 | 11 | > 5000 | C[C@H](C(=O)NO)N1CC[C@@](C)(c2ccc(OCc3ccc([N+](=O)[O-])cc3)cc2)C1=O | 6 | –
9 | 4.8 | 92 | COc1ccc([C@]2(C)CCN([C@H](C)C(=O)NO)C2=O)cc1 | 887 | –
